Laboratory results as given in ChEMBL document CHEMBL5247575 (J Med Chem, 2018).

System: Pseudomonas aeruginosa
Assay: Synergistic antibacterial activity against Pseudomonas aeruginosa 776 assessed as meropenem MIC at 4 ug/ml by broth microdilution method
Assay type: functional
Settings: dose 4 µg/ml
`O=C(NNC(=O)[C@@H]1CC[C@@H]2CN1C(=O)N2OS(=O)(=O)O)[C@@H]1CCCNC1` [ZIDEBACTAM] showed an MIC of 16 mg/L.

System: Escherichia coli
Assay: Synergistic antibacterial activity against Escherichia coli DH10B transfected with pBR322-catI-KPC-2 assessed as cefepime MIC at 8 ug/ml by broth microdilution method
Assay type: functional
Settings: dose 8 µg/ml
Method in brief: (§1)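 Broth microdilution per CLSI guidelines, using custom frozen panels. […] Each partner drug was also tested alone. MICs were run in triplicate and the modal value is reported.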
For `O=C(NNC(=O)[C@@H]1CC[C@@H]2CN1C(=O)N2OS(=O)(=O)O)[C@@H]1CCCNC1` [ZIDEBACTAM], the MIC was at most 0.12 mg/L.

System: Klebsiella pneumoniae
Assay: Synergistic antibacterial activity against Klebsiella pneumoniae CAV 1636 producing OXA-181 assessed as meropenem MIC at 8 ug/ml by broth microdilution method
Assay type: functional
Settings: dose 8 µg/ml
With `O=C(NNC(=O)[C@@H]1CC[C@@H]2CN1C(=O)N2OS(=O)(=O)O)[C@@H]1CCCNC1` [ZIDEBACTAM] the MIC was at most 0.12 mg/L.

System: Klebsiella pneumoniae
Assay: Synergistic antibacterial activity against Klebsiella pneumoniae 977/1916 producing KPC-3 assessed as cefepime MIC at 4 ug/ml by broth microdilution method
Assay type: functional
Settings: dose 4 µg/ml
Work on `O=C(NNC(=O)[C@@H]1CC[C@@H]2CN1C(=O)N2OS(=O)(=O)O)[C@@H]1CCCNC1` [ZIDEBACTAM] yielded an MIC of at most 0.12 mg/L.

System: Klebsiella pneumoniae
Assay: Synergistic antibacterial activity against Klebsiella pneumoniae 776/1742 producing KPC-2 assessed as cefepime MIC at 4 ug/ml by broth microdilution method
Assay type: functional
Settings: dose 4 µg/ml
With `O=C(NNC(=O)[C@@H]1CC[C@@H]2CN1C(=O)N2OS(=O)(=O)O)[C@@H]1CCCNC1` [ZIDEBACTAM] the MIC was at most 0.12 mg/L.

System: Acinetobacter baumannii
Assay: Synergistic antibacterial activity against Acinetobacter baumannii PR323 producing OXA-24/40 assessed as cefepime MIC at 8 ug/ml by broth microdilution method
Assay type: functional
Settings: dose 8 µg/ml
Compound `O=C(NNC(=O)[C@@H]1CC[C@@H]2CN1C(=O)N2OS(=O)(=O)O)[C@@H]1CCCNC1` [ZIDEBACTAM] has an MIC of 4 mg/L.

System: Pseudomonas aeruginosa
Assay: Synergistic antibacterial activity against Pseudomonas aeruginosa CL232 assessed as cefepime MIC at 8 ug/ml by broth microdilution method
Assay type: functional
Settings: dose 8 µg/ml
For `O=C(NNC(=O)[C@@H]1CC[C@@H]2CN1C(=O)N2OS(=O)(=O)O)[C@@H]1CCCNC1` [ZIDEBACTAM], the MIC was 16 mg/L.

System: Klebsiella pneumoniae
Assay: Synergistic antibacterial activity against Klebsiella pneumoniae 1398/2291 producing KPC-3 assessed as cefepime MIC at 4 ug/ml by broth microdilution method
Assay type: functional
Settings: dose 4 µg/ml
Method in brief: as §1
For `O=C(NNC(=O)[C@@H]1CC[C@@H]2CN1C(=O)N2OS(=O)(=O)O)[C@@H]1CCCNC1` [ZIDEBACTAM], the MIC was at most 0.12 mg/L.

Target: not listed separately
Assay: Binding affinity to bacteria ADC-7 assessed as dissociation constant
Settings: not given
With `O=C(NNC(=O)[C@@H]1CC[C@@H]2CN1C(=O)N2OS(=O)(=O)O)[C@@H]1CCCNC1` [ZIDEBACTAM] the Kd was 0.032 µM.

System: Escherichia coli
Assay: Synergistic antibacterial activity against Escherichia coli DH10B transfected with pBR322-catI-KPC-2 assessed as meropenem MIC at 8 ug/ml by broth microdilution method
Assay type: functional
Settings: dose 8 µg/ml
Method in brief: as §1
For `O=C(NNC(=O)[C@@H]1CC[C@@H]2CN1C(=O)N2OS(=O)(=O)O)[C@@H]1CCCNC1` [ZIDEBACTAM], the MIC was at most 0.12 mg/L.

System: Acinetobacter baumannii
Assay: Synergistic antibacterial activity against ADC deleted Acinetobacter baumannii transfected with pWH1266 OXA-23 assessed as cefepime MIC at 8 ug/ml by broth microdilution method
Assay type: functional
Settings: dose 8 µg/ml
`O=C(NNC(=O)[C@@H]1CC[C@@H]2CN1C(=O)N2OS(=O)(=O)O)[C@@H]1CCCNC1` [ZIDEBACTAM] gave an MIC of 16 mg/L.

System: Klebsiella pneumoniae
Assay: Synergistic antibacterial activity against Klebsiella pneumoniae 1315/2198 producing KPC-3 assessed as cefepime MIC at 8 ug/ml by broth microdilution method
Assay type: functional
Settings: dose 8 µg/ml
Method in brief: as §1
`O=C(NNC(=O)[C@@H]1CC[C@@H]2CN1C(=O)N2OS(=O)(=O)O)[C@@H]1CCCNC1` [ZIDEBACTAM] showed an MIC of at most 0.12 mg/L.

System: Escherichia coli
Assay: Synergistic antibacterial activity against Escherichia coli DH10B transfected with pBC SK (-) KPC-2 assessed as cefepime MIC at 8 ug/ml by broth microdilution method
Assay type: functional
Settings: dose 8 µg/ml
For `O=C(NNC(=O)[C@@H]1CC[C@@H]2CN1C(=O)N2OS(=O)(=O)O)[C@@H]1CCCNC1` [ZIDEBACTAM], the MIC was at most 0.12 mg/L.

System: Klebsiella pneumoniae
Assay: Synergistic antibacterial activity against Klebsiella pneumoniae jefferson 1775 producing OXA-48 assessed as cefepime MIC at 8 ug/ml by broth microdilution method
Assay type: functional
Settings: dose 8 µg/ml
`O=C(NNC(=O)[C@@H]1CC[C@@H]2CN1C(=O)N2OS(=O)(=O)O)[C@@H]1CCCNC1` [ZIDEBACTAM] gave an MIC of at most 0.12 mg/L.

System: Pseudomonas aeruginosa
Assay: Synergistic antibacterial activity against Pseudomonas aeruginosa 795 assessed as cefepime MIC at 8 ug/ml by broth microdilution method
Assay type: functional
Settings: dose 8 µg/ml
`O=C(NNC(=O)[C@@H]1CC[C@@H]2CN1C(=O)N2OS(=O)(=O)O)[C@@H]1CCCNC1` [ZIDEBACTAM] showed an MIC of 16 mg/L.

System: Acinetobacter baumannii
Assay: Synergistic antibacterial activity against Acinetobacter baumannii PR323 producing OXA-24/40 assessed as meropenem MIC at 8 ug/ml by broth microdilution method
Assay type: functional
Settings: dose 8 µg/ml
`O=C(NNC(=O)[C@@H]1CC[C@@H]2CN1C(=O)N2OS(=O)(=O)O)[C@@H]1CCCNC1` [ZIDEBACTAM] showed an MIC of over 16 mg/L.

System: Klebsiella pneumoniae
Assay: Synergistic antibacterial activity against Klebsiella pneumoniae 1398/2291 producing KPC-3 assessed as meropenem MIC at 8 ug/ml by broth microdilution method
Assay type: functional
Settings: dose 8 µg/ml
Method in brief: as §1
With `O=C(NNC(=O)[C@@H]1CC[C@@H]2CN1C(=O)N2OS(=O)(=O)O)[C@@H]1CCCNC1` [ZIDEBACTAM] the MIC was at most 0.12 mg/L.

System: Escherichia coli
Assay: Synergistic antibacterial activity against Escherichia coli DH10B transfected with pBC SK (-) KPC-2 assessed as meropenem MIC at 8 ug/ml by broth microdilution method
Assay type: functional
Settings: dose 8 µg/ml
For `O=C(NNC(=O)[C@@H]1CC[C@@H]2CN1C(=O)N2OS(=O)(=O)O)[C@@H]1CCCNC1` [ZIDEBACTAM], the MIC was at most 0.12 mg/L.

System: Klebsiella pneumoniae
Assay: Synergistic antibacterial activity against Klebsiella pneumoniae 660/1568 producing KPC-3 assessed as cefepime MIC at 4 ug/ml by broth microdilution method
Assay type: functional
Settings: dose 4 µg/ml
Method in brief: as §1
`O=C(NNC(=O)[C@@H]1CC[C@@H]2CN1C(=O)N2OS(=O)(=O)O)[C@@H]1CCCNC1` [ZIDEBACTAM] showed an MIC of at most 0.12 mg/L.
